Data as given in BindingDB's records for doi:10.1016/j.bmcl.2014.05.064 (The University of Tokyo, 2014).

Target: T1, NPC intracellular cholesterol transporter 1 [I1061T] (Homo sapiens, UniProt O15118, I1061T)
T1 construct: gene NPC1
Test: Binding affinity to FLAG/tGFP-tagged NPC1 I1061T mutant (unknown origin) expressed in HEK293 cells assessed as localization after 24 hrs by fluorescence microscopy
Procedure, shortened: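 HEK293 cells stably expressing NPC1 I1061T-tGFP were exposed to compound for 24 h, fixed, and nuclei stained with Hoechst 33342. In the images, each cell was scored by tGFP pattern: ER 0, mixed ER+vesicle 0.5, vesicular 1. Scores were averaged to give the vesicular-localization percentage, and EC50 was taken from concentration-response. Data are mean ± standard deviation of three independent experiments.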

T1 sequence (O15118 23-1278 I1061T limits assumed): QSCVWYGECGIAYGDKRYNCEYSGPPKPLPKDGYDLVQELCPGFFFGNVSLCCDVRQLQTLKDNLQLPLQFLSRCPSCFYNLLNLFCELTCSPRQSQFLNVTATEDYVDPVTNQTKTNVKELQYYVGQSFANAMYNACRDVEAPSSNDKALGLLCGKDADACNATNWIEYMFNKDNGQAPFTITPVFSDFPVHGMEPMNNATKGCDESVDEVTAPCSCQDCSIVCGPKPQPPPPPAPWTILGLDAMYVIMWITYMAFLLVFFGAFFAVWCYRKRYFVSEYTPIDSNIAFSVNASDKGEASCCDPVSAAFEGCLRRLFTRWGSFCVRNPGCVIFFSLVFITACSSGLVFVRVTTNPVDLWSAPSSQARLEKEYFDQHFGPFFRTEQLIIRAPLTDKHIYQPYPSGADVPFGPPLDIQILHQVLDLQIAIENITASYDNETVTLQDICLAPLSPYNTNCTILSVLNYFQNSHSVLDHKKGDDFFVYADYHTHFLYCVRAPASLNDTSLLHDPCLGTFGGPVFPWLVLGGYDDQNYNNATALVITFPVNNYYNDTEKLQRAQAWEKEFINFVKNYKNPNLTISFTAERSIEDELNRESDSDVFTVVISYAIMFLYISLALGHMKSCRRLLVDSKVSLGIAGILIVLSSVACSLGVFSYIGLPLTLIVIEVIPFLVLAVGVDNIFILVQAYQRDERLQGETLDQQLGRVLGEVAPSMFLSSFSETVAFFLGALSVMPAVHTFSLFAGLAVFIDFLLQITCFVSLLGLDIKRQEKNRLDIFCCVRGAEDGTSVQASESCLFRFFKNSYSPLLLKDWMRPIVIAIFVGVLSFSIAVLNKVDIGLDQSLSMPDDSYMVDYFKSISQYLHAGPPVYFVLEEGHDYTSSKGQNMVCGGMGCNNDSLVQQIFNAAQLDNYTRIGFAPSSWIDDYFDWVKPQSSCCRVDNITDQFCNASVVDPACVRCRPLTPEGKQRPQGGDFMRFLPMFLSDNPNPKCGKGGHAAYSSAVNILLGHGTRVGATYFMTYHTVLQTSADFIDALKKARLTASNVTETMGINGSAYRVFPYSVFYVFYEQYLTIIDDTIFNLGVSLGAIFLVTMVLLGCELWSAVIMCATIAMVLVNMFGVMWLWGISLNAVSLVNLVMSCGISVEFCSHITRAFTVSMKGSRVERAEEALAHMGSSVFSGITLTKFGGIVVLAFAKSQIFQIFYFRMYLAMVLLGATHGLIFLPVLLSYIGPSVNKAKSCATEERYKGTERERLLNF

Structure (SMILES) | EC50
CC(C)CCC[C@@H](C)[C@H]1CC[C@H]2[C@@H]3C[C@@H](O)[C@@]4(O)C[C@@H](OCC(=O)N(CCO)CCO)CC[C@]4(C)[C@H]3CC[C@]12C | 560 nM
CC(C)CCC[C@@H](C)[C@H]1CC[C@H]2[C@@H]3[C@@H](O)C=C4C[C@@H](OCCO)CC[C@]4(C)[C@H]3CC[C@]12C | 3400 nM
CC(C)CCC[C@@H](C)[C@H]1CC[C@H]2[C@@H]3C[C@@H](O)[C@@]4(O)C[C@@H](OCC(=O)N5CCCCC5)CC[C@]4(C)[C@H]3CC[C@]12C | 1800 nM
CC(C)CCC[C@@H](C)[C@H]1CC[C@H]2[C@@H]3C[C@@H](O)[C@@]4(O)C[C@@H](O)CC[C@]4(C)[C@H]3CC[C@]12C [CHEBI:28082] | 1700 nM
CC(C)C(=O)NC[C@@H](C)[C@H]1CC[C@H]2[C@@H]3C[C@@H](O)[C@@]4(O)C[C@@H](OCC(=O)N5CCOCC5)CC[C@]4(C)[C@H]3CC[C@]12C | 370 nM
C[C@]12CC[C@H](O)CC1=CC[C@@H]1[C@@H]2CC[C@]2(C)C(=O)CC[C@@H]12 [Prasterone] | > 10000 nM
CC(C)CCC[C@@H](C)[C@H]1CC[C@H]2[C@@H]3C[C@@H](O)[C@@]4(O)C[C@@H](OCC(N)=O)CC[C@]4(C)[C@H]3CC[C@]12C | 840 nM
CCN(CC)C(=O)CC[C@@H](C)[C@H]1CC[C@H]2[C@@H]3CC=C4C[C@@H](O)CC[C@]4(C)[C@H]3CC[C@]12C | 1700 nM
CC(C)CCC[C@@H](C)[C@H]1CC[C@H]2[C@@H]3CC(=O)[C@@]4(O)C[C@@H](O)CC[C@]4(C)[C@H]3CC[C@]12C | 1700 nM
CC(C)CCC[C@@H](C)[C@H]1CC[C@H]2[C@@H]3C(=O)C=C4C[C@@H](OCC(=O)N5CCOCC5)CC[C@]4(C)[C@H]3CC[C@]12C | 290 nM
C[C@H](CNC(=O)N(C)C)[C@H]1CC[C@H]2[C@@H]3C[C@@H](O)[C@@]4(O)C[C@@H](OCC(=O)N5CCOCC5)CC[C@]4(C)[C@H]3CC[C@]12C | 6800 nM
C[C@H](CCCC(C)(C)O)[C@H]1CC[C@H]2[C@@H]3CCC4=CC(=O)CC[C@]4(C)[C@H]3CC[C@]12C | 4000 nM
CC(C)CCC[C@@H](C)[C@H]1CC[C@H]2[C@@H]3C[C@@H](O)[C@@]4(O)C[C@@H](OCC(=O)N5CCOCC5)CC[C@]4(C)[C@H]3CC[C@]12C | 150 nM
CC(C)CCC[C@@H](C)[C@H]1CC[C@H]2[C@@H]3C(=O)C=C4C[C@@H](O)CC[C@]4(C)[C@H]3CC[C@]12C [CHEBI:64294] | 8700 nM
CCN(CC)CCO[C@H]1CC[C@@]2(C)C(=CC[C@H]3[C@@H]4CC[C@H]([C@H](C)CCCC(C)(C)O)[C@@]4(C)CC[C@@H]32)C1 | 9900 nM
C[C@H](CCC(=O)N(C)C)[C@H]1CC[C@H]2[C@@H]3CC=C4C[C@@H](O)CC[C@]4(C)[C@H]3CC[C@]12C [(4R)-4-[(1S,2R,5S,10S,11S,14R,15R)-5-hydroxy-2,15-dimethyltetracyclo[8.7.0.0^{2,7}.0^{11,15}]heptadec-7-en-14-yl]-N,N-dimethylpentanamide] | 3100 nM
CC(C)CCC[C@@H](C)[C@H]1CC[C@H]2[C@@H]3CC(=O)[C@H]4C[C@@H](O)CC[C@]4(C)[C@H]3CC[C@]12C [5alpha-CHOLESTAN-3beta-OL-6-ONE] | 3400 nM

Structure (SMILES) | EC50
C[C@H](CCCC(C)(C)O)[C@H]1CC[C@H]2[C@@H]3CC=C4C[C@@H](OCC(=O)N5CCOCC5)CC[C@]4(C)[C@H]3CC[C@]12C | 880 nM
CC(C)CCC[C@@H](C)[C@H]1CC[C@H]2[C@@H]3[C@@H](O)C=C4C[C@@H](OC(=O)N5CCOCC5)CC[C@]4(C)[C@H]3CC[C@]12C | 6100 nM
C[C@H](COc1cc(C(F)(F)F)cc(C(F)(F)F)c1)[C@H]1CC[C@H]2[C@@H]3C[C@@H](O)[C@@]4(O)C[C@@H](OCC(=O)N5CCOCC5)CC[C@]4(C)[C@H]3CC[C@]12C | > 10000 nM
CC(C)CCC[C@@H](C)[C@H]1CC[C@H]2[C@@H]3C[C@@H](O)[C@@]4(O)C[C@@H](OCCN5CCOCC5)CC[C@]4(C)[C@H]3CC[C@]12C | 1000 nM
C[C@H](CCCC(C)(C)O)[C@H]1CC[C@H]2[C@@H]3C(=O)C=C4C[C@@H](O)CC[C@]4(C)[C@H]3CC[C@]12C | 1500 nM
C[C@H](CNC(=O)c1cc(C(F)(F)F)cc(C(F)(F)F)c1)[C@H]1CC[C@H]2[C@@H]3C[C@@H](O)[C@@]4(O)C[C@@H](OCC(=O)N5CCOCC5)CC[C@]4(C)[C@H]3CC[C@]12C | 86 nM
CC(C)CCC[C@@H](C)[C@H]1CC[C@H]2[C@@H]3[C@@H](O)C=C4C[C@@H](OCC(=O)N5CCOCC5)CC[C@]4(C)[C@H]3CC[C@]12C | 360 nM
C[C@H](CCCC(C)(C)O)[C@H]1CC[C@H]2[C@@H]3CC=C4C[C@@H](O)CC[C@]4(C)[C@H]3CC[C@]12C [(1S,2R,5S,10S,11S,14R,15R)-14-[(2R)-6-hydroxy-6-methylheptan-2-yl]-2,15-dimethyltetracyclo[8.7.0.0^{2,7}.0^{11,15}]heptadec-7-en-5-ol] | 3300 nM
C[C@H](CCCC(C)(C)O)[C@H]1CC[C@H]2[C@@H]3CC=C4C[C@@H](OCC(=O)N(C)C)CC[C@]4(C)[C@H]3CC[C@]12C | 1400 nM
CC(C)CCC[C@@H](C)[C@H]1CC[C@H]2[C@@H]3[C@@H](O)C=C4C[C@@H](O)CC[C@]4(C)[C@H]3CC[C@]12C [CHEBI:42989] | 3400 nM
CCN(CC)C(=O)CO[C@H]1CC[C@@]2(C)C(=CC[C@H]3[C@@H]4CC[C@H]([C@H](C)CCCC(C)(C)O)[C@@]4(C)CC[C@@H]32)C1 | 4800 nM
CC(C)CCC[C@@H](C)[C@H]1CC[C@H]2[C@@H]3CC[C@@]4(O)[C@@H](O)[C@@H](O)CC[C@]4(C)[C@H]3CC[C@]12C [Cholestane-3b,4b,5a-triol] | 4300 nM
C[C@H](CCCC(C)(C)O)[C@H]1CC[C@H]2[C@@H]3C[C@@H](O)[C@@]4(O)C[C@@H](O)CC[C@]4(C)[C@H]3CC[C@]12C | 1700 nM
C[C@H](CCCC(C)(C)O)[C@H]1CC[C@H]2[C@@H]3[C@@H](O)C=C4C[C@@H](O)CC[C@]4(C)[C@H]3CC[C@]12C | 1900 nM
CC[C@H](/C=C/[C@@H](C)[C@H]1CC[C@H]2[C@@H]3C[C@@H](O)[C@@]4(O)C[C@@H](OCC(=O)N5CCOCC5)CC[C@]4(C)[C@H]3CC[C@]12C)C(C)C | 360 nM
CC(C)CC[C@H](O)[C@@H](C)[C@H]1CC[C@H]2[C@@H]3CC=C4C[C@@H](O)CC[C@]4(C)[C@H]3CC[C@]12C [(1S,2R,5S,10S,11S,14R,15S)-14-[(2S,3S)-3-hydroxy-6-methylheptan-2-yl]-2,15-dimethyltetracyclo[8.7.0.0^{2,7}.0^{11,15}]heptadec-7-en-5-ol] | 2900 nM
